Experiments:
Hepatitis C virus = assay: Antiviral activity against HCV replication in human hepatoma cells by replicon assay; type: functional, Hepacivirus hominis
[1] = Binding affinity to HCV NS3 protease by spectrophotometry; design: species or system Hepacivirus hominis
[2] = AUC (0 to 6 hrs) in rat at 10 mg/kg, po; type: ADME, organism-based; design: time < 6 hr, dose 10 mg/kg, route oral; conditions: plasma
[3] = Drug level in rat liver at 10 mg/kg, po after 6 hrs; type: ADME, organism-based; design: dose 10 mg/kg, route oral; conditions: read-out: Drug uptake
In short: (§1)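 Oral dosing in rats at 10 mpk as a suspension in 0.4% HPMC; liver concentration measured in ng/g tissue at 1 h or 6 h after dosing.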

[4] = AUC (0 to 24 hrs) in rat at 10 mg/kg, po; type: ADME, organism-based; design: time < 24 hr, dose 10 mg/kg, route oral; conditions: plasma
[5] = Bioavailability in rat at 10 mg/kg, po; type: ADME, organism-based; conditions: in vivo
[6] = AUC in po dosed rat; type: ADME, organism-based; conditions: plasma
[7] = Drug level in rat liver at 10 mg/kg, po after 1 hr; type: ADME, organism-based; design: dose 10 mg/kg, route oral; conditions: read-out: Drug uptake; in short: as §1
Rattus norvegicus = assay: AUC in rat at 10 mg/kg, po; type: ADME, organism-based, Plasma; design: dose 10 mg/kg, route oral; conditions: in vivo

Row | Compound | EC90 (Hepatitis C virus) [nM] | Ki [1] [nM] | further results
1 | C#CCCC(NC(=O)[C@@H]1[C@@H]2[C@H](CN1C(=O)[C@@H](NC(=O)N[C@H](COC(=O)NCC)C1CCCCC1)C1(C)CCCCC1)C2(C)C)C(=O)C(=O)NCC=C (stereo not given in full) | 200 | 13 | 
2 | C#CCCC(NC(=O)[C@@H]1[C@@H]2[C@H](CN1C(=O)[C@@H](NC(=O)N[C@H](COC(=O)NCC)C(C)(C)C)C1Cc3ccccc3C1)C2(C)C)C(=O)C(=O)NCC=C (stereo not given in full) | 550 | 10 | 
3 | C#CCCC(NC(=O)[C@@H]1[C@@H]2[C@H](CN1C(=O)[C@@H](NC(=O)N[C@H](COC(=O)NC(C)C)C(C)(C)C)C1(C)CCCCC1)C2(C)C)C(=O)C(=O)NCC=C (stereo not given in full) | 150 | 8 | AUC(0-t) at 6 h [2]: 7.9 µM·h; concentration at 6 h [3]: 1110 ng/g
4 | C#CCCC(NC(=O)[C@@H]1[C@@H]2[C@H](CN1C(=O)[C@@H](NC(=O)N[C@H](COC(=O)NCC)C(C)(C)C)C1(C)CCCCC1)C2(C)C)C(=O)C(=O)NCC=C (stereo not given in full) | 150 | 9 | AUC(0-t) at 24 h [4]: 26 µM·h; bioavailability [5]: 43%; concentration at 6 h [3]: 1110 ng/g
5 | COC[C@@H](NC(=O)N[C@H](C(=O)N1C[C@H]2[C@@H]([C@H]1C(=O)NC(CC1CCC1)C(=O)C(N)=O)C2(C)C)C(C)(C)C)C(C)(C)C (stereo not given in full) |  | 120 | 
6 | COC[C@@H](NC(=O)N[C@H](C(=O)N1C[C@H]2[C@@H]([C@H]1C(=O)NC(CC1CCC1)C(=O)C(N)=O)C2(C)C)C1CCCCC1)C(C)(C)C (stereo not given in full) | 300 | 30 | 
7 | C#CCCC(NC(=O)[C@@H]1[C@@H]2[C@H](CN1C(=O)[C@@H](NC(=O)N[C@H](COC(=O)NCC(C)C)C(C)(C)C)C1(C)CCCCC1)C2(C)C)C(=O)C(=O)NCC=C (stereo not given in full) | 70 | 9 | AUC(0-t) at 6 h [2]: 4.9 µM·h; concentration at 6 h [3]: 750 ng/g
8 | COC[C@@H](NC(=O)N[C@H](C(=O)N1C[C@H]2[C@@H]([C@H]1C(=O)NC(CC1CCC1)C(=O)C(N)=O)C2(C)C)C1(C)CCCCC1)C(C)C (stereo not given in full) | 200 | 12 | 
9 | CCNC(=O)OC[C@@H](NC(=O)N[C@H](C(=O)N1C[C@H]2[C@@H]([C@H]1C(=O)NC(CC1CCC1)C(=O)C(N)=O)C2(C)C)C1(C)CCCCC1)C(C)(C)C (stereo not given in full) | 150 | 8 | 
10 | CC(C)(C)NC(=O)N[C@H](C(=O)N1C[C@H]2[C@@H]([C@H]1C(=O)NC(CC1CCC1)C(=O)C(N)=O)C2(C)C)C(C)(C)C (stereo not given in full) [BOCEPREVIR] | 350 | 14 | 
11 | COC[C@@H](NC(=O)N[C@H](C(=O)N1C[C@H]2[C@@H]([C@H]1C(=O)NC(CC1CCC1)C(=O)C(N)=O)C2(C)C)C1(C)CCCC1)C(C)(C)C (stereo not given in full) | 400 | 22 | 
12 | CCNC(=O)OC[C@@H](NC(=O)N[C@H](C(=O)N1C[C@H]2[C@@H]([C@H]1C(=O)NC(CC1CCC1)C(=O)C(N)=O)C2(C)C)C(C)(C)C)C(C)(C)C (stereo not given in full) | 250 | 9 | 
13 | COC[C@@H](NC(=O)N[C@H](C(=O)N1C[C@H]2[C@@H]([C@H]1C(=O)NC(CC1CCC1)C(=O)C(N)=O)C2(C)C)C1(C)CCCCC1)C(C)(C)C (stereo not given in full) | 150 | 24 | 
14 | CC(C)(C)NC(=O)OC[C@@H](NC(=O)N[C@H](C(=O)N1C[C@H]2[C@@H]([C@H]1C(=O)NC(CC1CCC1)C(=O)C(N)=O)C2(C)C)C1Cc2ccccc2C1)C(C)(C)C (stereo not given in full) | 200 | 12 | 
15 | C=CCNC(=O)C(=O)C(CCC)NC(=O)[C@@H]1[C@@H]2[C@H](CN1C(=O)[C@@H](NC(=O)N[C@H](COC(=O)NCC1CC1)C(C)(C)C)C1(C)CCCCC1)C2(C)C (stereo not given in full) | 100 | 32 | 
16 | C=CCNC(=O)C(=O)C(CCCC)NC(=O)[C@@H]1[C@@H]2[C@H](CN1C(=O)[C@@H](NC(=O)N[C@H](COC(=O)NCC)C(C)(C)C)C1Cc3ccccc3C1)C2(C)C (stereo not given in full) | 400 | 23 | 
17 | COC[C@@](C)(CC(C)C)NC(=O)N[C@H](C(=O)N1C[C@H]2[C@@H]([C@H]1C(=O)NC(CC1CCC1)C(=O)C(N)=O)C2(C)C)C1(C)CCCCC1 (stereo not given in full) |  | 50 | 
18 | C=CCNC(=O)C(=O)C(CCC)NC(=O)[C@@H]1[C@@H]2[C@H](CN1C(=O)[C@@H](NC(=O)N[C@H](COC(=O)NCC)C(C)(C)C)C1Cc3ccccc3C1)C2(C)C (stereo not given in full) | 400 | 33 | AUC(0-t) at 6 h [2]: 0.7 µM·h
19 | C=CCNC(=O)C(=O)C(CC1CC1)NC(=O)[C@@H]1[C@@H]2[C@H](CN1C(=O)[C@@H](NC(=O)N[C@H](COC(=O)NCC)C(C)(C)C)C1Cc3ccccc3C1)C2(C)C (stereo not given in full) | 400 | 50 | 
20 | CC(C)(C)OCC1(NC(=O)N[C@H](C(=O)N2C[C@H]3[C@@H]([C@H]2C(=O)NC(CC2CCC2)C(=O)C(N)=O)C3(C)C)C2(C)CCCCC2)CCCCC1 (stereo not given in full) |  | 120 | 
21 | C=CCNC(=O)C(=O)C(CCC)NC(=O)[C@@H]1[C@@H]2[C@H](CN1C(=O)[C@@H](NC(=O)N[C@H](COC(=O)NCC)C(C)(C)C)C1(C)CCCCC1)C2(C)C (stereo not given in full) | 150 | 28 | 

Row | Compound | EC90 (Hepatitis C virus) [nM] | Ki [1] [nM] | further results
22 | CN(C)C(=O)OC[C@@H](NC(=O)N[C@H](C(=O)N1C[C@H]2[C@@H]([C@H]1C(=O)NC(CC1CCC1)C(=O)C(N)=O)C2(C)C)C1Cc2ccccc2C1)C(C)(C)C (stereo not given in full) | 300 | 23 | 
23 | CC(C)NC(=O)OC[C@@H](NC(=O)N[C@H](C(=O)N1C[C@H]2[C@@H]([C@H]1C(=O)NC(CC1CCC1)C(=O)C(N)=O)C2(C)C)C1Cc2ccccc2C1)C(C)(C)C (stereo not given in full) | 200 | 9 | 
24 | C=CCNC(=O)C(=O)C(CCC)NC(=O)[C@@H]1[C@@H]2[C@H](CN1C(=O)[C@@H](NC(=O)N[C@H](COC(=O)NCC(C)C)C(C)(C)C)C1(C)CCCCC1)C2(C)C (stereo not given in full) |  | 58 | 
25 | CNC(=O)OC[C@@H](NC(=O)N[C@H](C(=O)N1C[C@H]2[C@@H]([C@H]1C(=O)NC(CC1CCC1)C(=O)C(N)=O)C2(C)C)C1Cc2ccccc2C1)C(C)(C)C (stereo not given in full) | 200 | 9 | 
26 | CC(C)(C)OC[C@@H](NC(=O)N[C@H](C(=O)N1C[C@H]2[C@@H]([C@H]1C(=O)NC(CC1CCC1)C(=O)C(N)=O)C2(C)C)C1(C)CCCCC1)C(C)(C)C (stereo not given in full) |  | 100 | 
27 | C#CCCC(NC(=O)[C@@H]1[C@@H]2[C@H](CN1C(=O)[C@@H](NC(=O)N[C@H](COC(=O)NCC)C(C)(C)C)C1(C)CCCCC1)C2(C)C)C(=O)C(=O)NCCC (stereo not given in full) | 200 | 16 | 
28 | C=CCNC(=O)C(=O)C(CCC)NC(=O)[C@@H]1[C@@H]2[C@H](CN1C(=O)[C@@H](NC(=O)N[C@H](COC(=O)NCC)C1CCCCC1)C1(C)CCCCC1)C2(C)C (stereo not given in full) |  | 84 | 
29 | COC[C@@H](NC(=O)N[C@H](C(=O)N1C[C@H]2[C@@H]([C@H]1C(=O)NC(CC1CCC1)C(=O)C(N)=O)C2(C)C)C1Cc2ccccc2C1)C(C)(C)C (stereo not given in full) | 200 | 15 | AUC [6]: 0.1 µM·h
30 | CCC[C@@](C)(COC)NC(=O)N[C@H](C(=O)N1C[C@H]2[C@@H]([C@H]1C(=O)NC(CC1CCC1)C(=O)C(N)=O)C2(C)C)C1(C)CCCCC1 (stereo not given in full) |  | 170 | 
31 | CC(C)(C)[C@H](NC(=O)N[C@H](COCc1ccccc1)C(C)(C)C)C(=O)N1C[C@H]2[C@@H]([C@H]1C(=O)NC(CC1CCC1)C(=O)C(N)=O)C2(C)C (stereo not given in full) |  | 130 | 
32 | C#CCCC(NC(=O)[C@@H]1[C@@H]2[C@H](CN1C(=O)[C@@H](NC(=O)NC1(COC(=O)NCC)CCCCC1)C1(C)CCCCC1)C2(C)C)C(=O)C(=O)NCC=C (stereo not given in full) | 600 | 9 | 
33 | CCNC(=O)OC[C@@H](NC(=O)N[C@H](C(=O)N1C[C@H]2[C@@H]([C@H]1C(=O)NC(CC1CCC1)C(=O)C(N)=O)C2(C)C)C1CCCCC1)C(C)(C)C (stereo not given in full) | 600 | 10 | 
34 | C=CCNC(=O)C(=O)C(CCCC)NC(=O)[C@@H]1[C@@H]2[C@H](CN1C(=O)[C@@H](NC(=O)N[C@H](COC(=O)NCC)C(C)(C)C)C1(C)CCCCC1)C2(C)C (stereo not given in full) | 400 | 28 | 
35 | C#CCCC(NC(=O)[C@@H]1[C@@H]2[C@H](CN1C(=O)[C@@H](NC(=O)N[C@H](COC(=O)NCC1CCCCC1)C(C)(C)C)C1(C)CCCCC1)C2(C)C)C(=O)C(=O)NCC=C (stereo not given in full) | 250 | 20 | 
36 | C=CCNC(=O)C(=O)C(CCC)NC(=O)[C@@H]1[C@@H]2[C@H](CN1C(=O)[C@@H](NC(=O)N[C@H](COC(=O)NCC1CCCCC1)C(C)(C)C)C1(C)CCCCC1)C2(C)C (stereo not given in full) |  | 130 | 
37 | C#CCCC(NC(=O)[C@@H]1[C@@H]2[C@H](CN1C(=O)[C@@H](NC(=O)N[C@H](COC(=O)NCC1CC1)C(C)(C)C)C1(C)CCCCC1)C2(C)C)C(=O)C(=O)NCC=C (stereo not given in full) | 70 | 7 | AUC(0-t) at 6 h [2]: 5 µM·h; concentration at 6 h [3]: 581 ng/g
38 | C=CCNC(=O)C(=O)C(CCC)NC(=O)[C@@H]1[C@@H]2[C@H](CN1C(=O)[C@@H](NC(=O)N[C@H](COC(=O)NC(C)C)C(C)(C)C)C1(C)CCCCC1)C2(C)C (stereo not given in full) | 150 | 24 | AUC(0-t) at 6 h [2]: 6.6 µM·h; concentration at 6 h [3]: 808 ng/g
39 | CCNC(=O)OC[C@@H](NC(=O)N[C@H](C(=O)N1C[C@H]2[C@@H]([C@H]1C(=O)NC(CC1CC1)C(=O)C(N)=O)C2(C)C)C1Cc2ccccc2C1)C(C)(C)C (stereo not given in full) | 200 | 7 | 
40 | C#CCCC(NC(=O)[C@@H]1[C@@H]2[C@H](CN1C(=O)[C@@H](NC(=O)N[C@H](COC(=O)NCC)C(C)(C)C)C1(C)CCCCC1)C2(C)C)C(=O)C(=O)NCC (stereo not given in full) | 200 | 21 | 
41 | CCNC(=O)OC[C@@H](NC(=O)N[C@H](C(=O)N1C[C@H]2[C@@H]([C@H]1C(=O)NC(CC1CCC1)C(=O)C(N)=O)C2(C)C)C1Cc2ccccc2C1)C(C)(C)C (stereo not given in full) | 100 | 7 | concentration at 1 h [7]: 244 ng/g; AUC (Rattus norvegicus): 0.3 µM·h
42 | C=CCNC(=O)C(=O)C(CCC)NC(=O)[C@@H]1[C@@H]2[C@H](CN1C(=O)[C@@H](NC(=O)NC1(COC(=O)NCC)CCCCC1)C1(C)CCCCC1)C2(C)C (stereo not given in full) | 700 | 210 | 

From ChEMBL document CHEMBL1138483, “Toward second generation hepatitis C virus NS3 serine protease inhibitors: discovery of novel P4 modified analogues with improved potency and pharmacokinetic profile” (J Med Chem, 2009)
